Tests used:
Homo sapiens = species on record: Homo sapiens; experiment: Selectivity index, ratio of IC50 for human MAOA to IC50 for human MAOB
In short: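 Selectivity index was computed as IC50 (MAO-A)/IC50 (MAO-B), each IC50 being the mean of three experiments.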

[1] = biological target: T1, MAO-A (amine oxidase [flavin-containing] A) (Homo sapiens, UniProt P21397); experiment: Inhibition of human MAOA at 100 uM incubated for 15 mins using p-tyramine substrate by Amplex red reagent based fluorescence assay; conditions: human MAOA enzyme, probe p-tyramine
T1 sequence (P21397 whole entry): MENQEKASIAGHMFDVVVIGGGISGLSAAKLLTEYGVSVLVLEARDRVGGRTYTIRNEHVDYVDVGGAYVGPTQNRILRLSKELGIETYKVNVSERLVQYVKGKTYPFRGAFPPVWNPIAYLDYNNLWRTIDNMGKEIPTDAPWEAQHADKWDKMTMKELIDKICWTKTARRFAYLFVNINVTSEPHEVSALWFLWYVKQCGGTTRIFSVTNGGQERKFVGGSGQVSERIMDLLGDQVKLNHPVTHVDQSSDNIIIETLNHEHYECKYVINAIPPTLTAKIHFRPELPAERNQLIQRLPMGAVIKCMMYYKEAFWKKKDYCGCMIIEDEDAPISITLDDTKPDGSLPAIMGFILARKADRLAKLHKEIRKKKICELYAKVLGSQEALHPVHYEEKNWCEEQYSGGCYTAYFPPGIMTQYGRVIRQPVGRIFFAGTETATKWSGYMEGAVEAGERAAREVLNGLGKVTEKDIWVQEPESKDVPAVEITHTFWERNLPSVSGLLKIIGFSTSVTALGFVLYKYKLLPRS
In short: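 hMAO-A was tested at a single concentration of 100 μM, with iproniazid as reference inhibitor.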

[2] = biological target: T2, Amine oxidase [flavin-containing] B (Homo sapiens, UniProt P27338); experiment: Inhibition of human MAOB incubated for 15 mins using p-tyramine substrate by Amplex red reagent based fluorescence assay
T2 sequence (P27338 whole entry): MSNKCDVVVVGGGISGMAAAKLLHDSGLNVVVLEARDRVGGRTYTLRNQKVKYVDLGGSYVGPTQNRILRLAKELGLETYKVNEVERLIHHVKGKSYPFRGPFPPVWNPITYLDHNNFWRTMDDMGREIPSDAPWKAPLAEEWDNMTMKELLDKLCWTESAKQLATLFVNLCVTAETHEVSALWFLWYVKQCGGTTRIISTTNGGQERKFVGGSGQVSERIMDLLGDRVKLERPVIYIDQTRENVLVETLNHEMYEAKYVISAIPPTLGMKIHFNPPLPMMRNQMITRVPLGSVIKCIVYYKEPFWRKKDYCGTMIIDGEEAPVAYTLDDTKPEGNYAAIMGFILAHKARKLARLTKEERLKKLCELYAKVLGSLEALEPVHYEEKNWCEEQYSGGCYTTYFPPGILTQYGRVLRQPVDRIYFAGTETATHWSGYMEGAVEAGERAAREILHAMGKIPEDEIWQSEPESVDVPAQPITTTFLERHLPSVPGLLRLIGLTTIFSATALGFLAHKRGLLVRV

[3] = biological target: T2, Amine oxidase [flavin-containing] B; experiment: Reversible inhibition of human MAOB at 2 fold enzymatic IC50 level pre-incubated for 15 mins using p-tyramine substrate and measured after 15 mins by Amplex red reagent based fluorescence assay; conditions: 0.25 h
[4] = biological target: T2, Amine oxidase [flavin-containing] B; experiment: Reversible inhibition of human MAOB at 2 fold enzymatic IC50 level pre-incubated for 60 mins using p-tyramine substrate and measured after 15 mins by Amplex red reagent based fluorescence assay; conditions: 0.25 h
[5] = biological target: T2, Amine oxidase [flavin-containing] B; experiment: Reversible inhibition of human MAOB at 2 fold enzymatic IC50 level pre-incubated for 0 mins using p-tyramine substrate and measured after 15 mins by Amplex red reagent based fluorescence assay; conditions: 0.25 h
[6] = biological target: T2, Amine oxidase [flavin-containing] B; experiment: Reversible inhibition of human MAOB at 2 fold enzymatic IC50 level pre-incubated for 30 mins using p-tyramine substrate and measured after 15 mins by Amplex red reagent based fluorescence assay; conditions: 0.25 h
SH-SY5Y = experiment: Cytotoxicity in human SH-SY5Y cells assessed as reduction in cell viability at 3 to 50 uM incubated for 48 hrs by MTT assay; assay type: cell-based
In short: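 SH-SY5Y cells were exposed to various concentrations of test compound for 48 h, then viability was read by MTT assay. Results are expressed as percentage of control cells, mean ± SD of three independent experiments.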

[7] = biological target: T2, Amine oxidase [flavin-containing] B; experiment: Reversible inhibition of human MAOB at 2 fold enzymatic IC50 level pre-incubated for 0 to 60 mins using p-tyramine substrate and measured after 15 mins by Amplex red reagent based fluorescence assay; conditions: 0.25 h
[8] = biological target: T3, Amine oxidase [flavin-containing] A (Homo sapiens, UniProt P21397); experiment: Inhibition of human MAOA incubated for 15 mins using p-tyramine substrate by Amplex red reagent based fluorescence assay
T3 sequence (P21397 whole entry): T1 sequence (P21397 whole entry)
In short: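 IC50 against hMAO-A is reported as mean ± SEM of three experiments, with iproniazid as reference.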

[9] = biological target: T2, Amine oxidase [flavin-containing] B; experiment: Competitive inhibition of human MAOB at 0.095 to 0.38 uM using 50 to 500 uM p-tyramine substrate by Amplex red reagent dependent fluorescence assay based Lineweaver-Burk plot analysis
In short: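 Kinetics were run as Michaelis-Menten experiments. Rates were measured at five p-tyramine concentrations (50-500 μM), with four inhibitor concentrations (0, 0.095, 0.19 and 0.38 μM). Inhibition type was assigned from overlaid double-reciprocal Lineweaver-Burk plots.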

| Ratio IC50 (Homo sapiens) | inhibition at 0.25 h, 100 µM [1] [%] | IC50 [2] [µM] | IC50 [8] [µM] | Compound | other results |
| --- | --- | --- | --- | --- | --- |
| > 6.3 | 25 | 15.8 |  | COc1cccc(OCc2ccccc2)c1 |  |
| > 6.4 | 22 | 15.6 |  | COc1cccc(OCc2ccc(F)cc2)c1 |  |
| > 11.6 | 25 | 8.63 |  | COc1cccc(OCc2ccc(Br)cc2)c1 |  |
| > 94.3 | 37 | 1.06 |  | Fc1cccc(COc2cccc(Br)c2)c1 |  |
| 45.7 |  | 0.93 | 42.5 | O=Cc1cccc(OCc2ccc(F)cc2)c1 |  |
| > 8.1 | 19 | 12.3 |  | COc1cccc(OCc2cccc(F)c2)c1 |  |
| > 172 | 31 | 0.58 |  | Fc1ccc(COc2cccc(Br)c2)cc1 |  |

The remaining lines, values behind:

| Compound | Ratio IC50 (Homo sapiens) | inhibition at 0.25 h, 100 µM [1] [%] | IC50 [2] [µM] | IC50 [8] [µM] | other results |
| --- | --- | --- | --- | --- | --- |
| COc1cccc(OCc2cccc(Br)c2)c1 | > 5.2 | 22 | 19.3 |  |  |
| O=Cc1cccc(OCc2ccc(Br)cc2)c1 |  |  | 0.19 | 27.9 | inhibition (INH) [3]: 45.8%; inhibition (INH) [4]: 49.5%; inhibition (INH) [5]: 46.4%; inhibition (INH) [6]: 49.9%; Activity (SH-SY5Y): Non-Toxic; inhibition (INH) [7]: Active |
| O=Cc1cccc(OCc2ccccc2)c1 | 23.3 |  | 1.96 | 45.6 |  |
| Brc1ccc(COc2cccc(Br)c2)cc1 |  | 30 | 0.35 |  | inhibition (INH) [3]: 44.9%; inhibition (INH) [9]: Active; inhibition (INH) [4]: 49.2%; inhibition (INH) [5]: 44.8%; inhibition (INH) [6]: 48.6%; Activity (SH-SY5Y): Non-Toxic; inhibition (INH) [7]: Active |
| O=Cc1cccc(OCc2cccc(Br)c2)c1 | 53.2 |  | 0.53 | 28.2 |  |
| Cc1ccc(COc2cccc(Br)c2)cc1 | > 65.4 | 24 | 1.53 |  |  |
| O=Cc1cccc(OCc2cccc(F)c2)c1 | 53.1 |  | 1.21 | 64.2 |  |
| Brc1cccc(COc2cccc(Br)c2)c1 | > 132 | 27 | 0.76 |  |  |
| Cc1cccc(COc2cccc(C=O)c2)c1 | 17.7 |  | 2.91 | 51.6 |  |
| COc1cccc(OCc2ccc(C)cc2)c1 | > 6.8 | 26 | 14.6 |  |  |
| COc1cccc(OCc2cccc(C)c2)c1 | > 9.2 | 23 | 10.9 |  |  |
| Cc1ccc(COc2cccc(C=O)c2)cc1 | 25.6 |  | 2.53 | 64.8 |  |
| Brc1cccc(OCc2ccccc2)c1 | > 36.6 | 23 | 2.73 |  |  |
| Cc1cccc(COc2cccc(Br)c2)c1 | > 50.5 | 43 | 1.98 |  |  |

From ChEMBL document CHEMBL4138066, “Synthesis and evaluation of small molecules bearing a benzyloxy substituent as novel and potent monoamine oxidase inhibitors” (Medchemcomm, 2017)
